A selection: hits, their analogues and other compounds. The true share with any hit is near 2.9%.
Runt-SMMHC FRET = inhibitors of RUNX1 Runt–CBFb-SMMHC binding, primary screen, biochemical, FRET, Cerulean-Runt, Venus-CBFb-SMMHC, uHTS; Cerulean-Runt/Venus-CBFb-SMMHC FRET ratio 530/480, 1 h; inhibition, % at 20 µM; hit rate 0.74% among 220,000; AID 1434, 2008;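 active = mean inhibition across duplicate retests at 20 µM reaching about 50%, limit read from the data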;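 note: 0% = DMSO wells and 100% = wells with excess untagged CBFb-SMMHC; inhibitors lower the FRET ratio by blocking Runt binding to CBFb-SMMHC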
Runt-CBFb FRET = inhibitors of RUNX1 Runt–CBFb binding, primary screen, biochemical, FRET, Cerulean-Runt, Venus-CBFb, uHTS | hit rate 0.46% among 220,000 | Cerulean-Runt/Venus-CBFb FRET ratio 530/480, 1 h | inhibition, % at 20 µM;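 active = inhibition over about 50% at 20 µM in the single-dose screen, limit read from the data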;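 note: 0% = DMSO wells and 100% = excess unlabeled CBFb competitor control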
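Doses: 20 µM compound in 1% DMSO | Material: Cerulean-labeled Runt domain protein | Amount: Each fluorescent fusion protein 100 nM | Schedule: Two 1 h room-temperature incubations shielded from light | Measured by: FRET fluorescence | Evaluation: Loss of energy transfer signal | Controls: Unlabeled CBFb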
Wee1 degr inh = Wee1 degradation inhibitors, primary screen, cell-based, HeLa, Wee1K328M-luciferase, luminescence. Wee1-like protein kinase (Homo sapiens), P30291. HeLa Luc-Wee1K328M stability; 100% = proteasome inhibitor MG132 effect. reporter increase, % at 5 µM. hit rate 1.2% among 220,000. AID 1321, 2008;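 active = activation above the mean of all tested compounds plus 3 SD, set per screening run, cut at about 8.8% in these data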;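 note: cells exposed to compound for 20 h before luminescence read; 0% = DMSO alone and 100% = MG132 at 30 µM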
RanGTP-Imp inh = inhibitors of RanGTP-importin-beta interaction, primary screen, biochemical, FRET, CFP-Ran, YFP-importin-beta, homogeneous | hit rate 1.1% among 300,000 | inhibition, % (no concentration beside the values) | AID 2216, 2009 | Ran GTPase (GTP-bound) - importin-beta complex | cell-free CFP-Ran/YFP-importin-beta FRET ratio;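 active = more than half of the replicate wells show a fall in the fluorescence ratio signal beyond about 16%, limit read from the data, passing the limit was not always enough; inconclusive = exactly half of the replicate wells pass the set limit; inactive = fewer than half of replicates pass the limit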;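 note: 0% = DMSO wells and 100% = Ran loaded with GDP instead of GTP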
KLK7 zymogen act = proKLK7 zymogen activators, primary screen, biochemical, fluorescence intensity; activation, % at 7 µM; hit rate 0.9% among 370,000; purified proKLK7, EDANS-DABCYL substrate fluorescence; 100% is mature enzyme control, 0% vehicle; Kallikrein-7 (Homo sapiens), P49862; AID 652039, 2013;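 active = activation above the mean of all tested compounds plus 3 SD, computed per campaign excluding outliers beyond control limits, cut at about 13% in these data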
Target sequence (P49862 whole entry, looked up): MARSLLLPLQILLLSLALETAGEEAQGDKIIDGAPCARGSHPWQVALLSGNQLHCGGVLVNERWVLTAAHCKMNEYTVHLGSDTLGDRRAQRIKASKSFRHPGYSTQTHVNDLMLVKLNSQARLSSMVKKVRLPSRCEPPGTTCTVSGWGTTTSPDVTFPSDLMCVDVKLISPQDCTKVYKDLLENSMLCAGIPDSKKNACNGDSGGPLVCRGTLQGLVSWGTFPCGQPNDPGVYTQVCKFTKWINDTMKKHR
AI-2 QS mod = Vibrio harveyi AI-2 quorum sensing modulators, primary screen, JMH597 strain, luminescence/OD600 ratio | Vibrio harveyi JMH597 AI-2 luminescence/OD600 ratio, 9 h; hits give low values; strain lacks LuxN and CqsS sensors; 0 = neutral-control median | activity change, % at 7.5 µM | hit rate 0.4% among 300,000 | AID 2094, 2009; in the data active = activity change below about -75%, passing the limit was not always enough; inconclusive = no clear call, values can overlap the other calls;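 note: luminescence divided by OD600 gain over 9 h not by final OD600 alone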
proKLK7 act conf = proKLK7 zymogen activators, confirmation, biochemical, fluorescence intensity, triplicate | purified proKLK7, EDANS-DABCYL substrate fluorescence; scaled: vehicle 0, mature enzyme 100 | shares compounds with KLK7 zymogen act | AID 686949, 2013 | activation, % at 7 µM | hit rate 68% among 3,200;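 active = activation, as change over the incubation, above the mean of all tested compounds plus 3 SD, cut at about 13% in these data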
EDANS interfere = EDANS-DABCYL substrate optical interference, artefact control for kallikrein-7 zymogen activator project, biochemical, fluorescence intensity, high throughput; activation, % at 7 µM; no enzyme, 4 h; solvent 0%, active enzyme control 100%; hit rate 80% among 3,200; AID 686952, 2013; shares compounds with KLK7 zymogen act;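 active = activation above the all-compound mean plus 3 SD, ignoring values outside control-based bounds, cut at about 4.8% in these data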;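 note: value is the 4 h activation minus the activation read at time zero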
EDANS interf = optically interferes with EDANS-DABCYL fluorescence, kallikrein-7 activator counter-screen; AID 720493; shares compounds with KLK7 zymogen act; EC50, µM; EDANS-DABCYL peptide fluorescence interference, no enzyme; hit rate 20% among 250;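 active = compounds that raise the fluorescence signal in this interference counterscreen, with EC50 at or below 10 µM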;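 note: intact quenched peptide substrate alone read at 355 nm excitation and 520 nm emission; signal is fluorescence gain from T0 to T4 after four hours at room temperature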
Numbers without * were called inactive; i = inactive; ? = inconclusive; · = not tested or not shown; ! = not active in a repeat.

SMILES	Runt-SMMHC FRET	Runt-CBFb FRET	Wee1 degr inh	RanGTP-Imp inh	KLK7 zymogen act	AI-2 QS mod	proKLK7 act conf	EDANS interfere	others
CCCCN(C)C1=Nc2cccc3cccc1c23	32.4	-22.7	3.1	2.5	60.1*	13.1	11.7	12.0*
Cc1c(O)c(CN2CCCC2)cc2c3c(c(=O)oc12)CCC3	37.1	25.5	-2.5	14.2	70.5*	17.9	66.9*	65.2*
CN(C(=O)c1cccnc1)c1nnc(-c2cnccn2)s1	1.1	-1.8	-0.8	-1.6	42.4*	7.8	32.7*	34.4*
Cc1c(Cl)c([N+](=O)[O-])nn1CC(=O)N1CCN(Cc2ccccc2)CC1	-0.3	-2.0	-1.8	0.1	0.3	7.8	·	·
CCN1CCN(C(=S)c2ccc(Cl)cc2)CC1	30.3	37.6	-1.1	1.4	0.5	25.3	·	·
O=C(O)C=C1CCN(c2ncc(C(F)(F)F)cc2Cl)CC1	-3.4	-2.6	5.1	-0.5	-0.3	3.2	·	·
CCOC(=O)N1CCN(S(=O)(=O)c2ccc(C(=O)Nc3sc4c(c3C#N)CC(C)(C)NC4(C)C)cc2)CC1	·	·	·	7.9	109.0*	7.0	52.9*	51.3*
N#CC1=C(N)C(C#N)(C#N)C(c2cccnc2)C2CCCC=C12 (configuration not stated)	-34.1	-42.4	-0.1	-30.9	·	14.0	·	·
CCOC(=O)c1sc(Nc2nc3cc4c(cc3s2)OCO4)cc1C	-9.4	-5.7	6.3	13.3	-7.5	19.6	·	·
Cn1c2ccsc2c2ncn(Cc3ccccc3F)c(=O)c21	·	·	·	·	65.4*	·	65.0*	62.3*
CN(C)CCNc1ccc2ncn3c4ccc(O)cc4c(=O)c1c23	·	·	·	·	71.9*	·	56.8*	49.9*
CCN(CC)C(=O)[C@H]1C[C@H](CC(=O)NCCCn2ccnc2)C(=O)N2CCc3c([nH]c4cc(-c5ccco5)ccc34)[C@]12C	·	·	·	·	94.5*	·	68.7*	73.8*
Cc1ccc2cc3cc(C(=O)NCCN4CCOCC4)oc3nc2c1	-0.4	-0.8	1.6	-0.9	13.2*	20.0	14.4*	12.6*
CCc1ccccc1NC(=O)CSc1nc2n[nH]c(C)c2c(=N)n1-c1ccc(OC)cc1	3.1	-4.1	1.1	·	31.4*	·	20.2*	16.1*	EDANS interf=3.27*
O=C(COC(=O)CN1C(=O)c2ccccc2C1=O)Nc1ncc(Cl)cc1Cl	-0.2	0.6	-2.7	1.0	0.9	32.2	·	·
CN(C)c1ccc(-c2nc3ncc(Cl)cc3[nH]2)cc1	·	·	·	·	17.1*	·	-3.3	11.9*
COC(=O)C1=C(C)N(C)C(=NCc2ccc(OC)cc2)NC1c1cccc(C(F)(F)F)c1 (configuration not stated)	·	·	·	·	0.2	·	·	·
c1csc(C2C3=C(Nc4ncnn42)c2ccccc2OC3)c1 (configuration not stated)	13.2	3.9	3.5	3.2	17.4*	1.0	34.2*	31.2*
O=C(/C=C/c1cccs1)Nc1nccs1	-0.2	-1.3	0.0	0.2	15.1*	18.0	9.8	17.1*
CCOc1ccc(NC(=O)CCN2CCN(S(=O)(=O)c3ccc(Cl)cc3)CC2)cc1	-0.1	2.6	-2.6	4.6	-0.1	9.3	·	·
Cc1cccn2c(=O)c(C=O)c(Cl)nc12	0.5	3.7	-2.9	?	92.3*	26.4	15.7*	19.4*
COc1ccc(/C=C/C(=O)NC(=S)Nc2ccccc2)cc1OC	·	·	·	5.6	-1.4	12.0	·	·
C[n+]1c2cc(N)ccc2cc2ccc(N)cc21	·	·	·	·	34.1*!	·	55.8*	59.5*
Cn1c(/C=C/c2ccccc2)nc2ccccc2c1=O	·	·	·	0.5	0.4	4.2	·	·
CCN(CC)C(=O)c1cc2c(=O)n3ccccc3nc2s1	17.4	7.4	0.7	1.4	64.0*	20.5	64.0*	82.2*
SMILES	Runt-SMMHC FRET	Runt-CBFb FRET	Wee1 degr inh	RanGTP-Imp inh	KLK7 zymogen act	AI-2 QS mod	proKLK7 act conf	EDANS interfere	others
c1ccc(Nc2c(-c3ccco3)nc3ccccn23)cc1	0.2	14.3	2.8	4.7	15.5*	25.6	67.6*	71.6*
CN(C)c1ccc(C2C3C(=O)N(c4ccc(C(=O)O)cc4)C(=O)C3ON2c2ccccc2)cc1 (configuration not stated)	1.6	0.8	-0.2	-4.9	62.7*	20.9	0.1	0.9
CC(C)(C)c1ccc(NC(=O)Nc2ccc(OCC(=O)N3CCOCC3)cc2)cc1	-0.7	-2.1	1.9	0.7	0.5	20.3	·	·
Cc1ccc2c(c1)-c1cc(C)ccc1C2=O	·	·	·	·	-0.8	·	·	·
CC1CCCC/C1=N\NS(=O)(=O)c1ccc(Br)cc1 (configuration not stated)	-36.9	-0.6	4.3	5.1	-0.1	17.6	·	·
C=CCn1c(C)nnc1SCC(=O)Nc1ccccc1C(=O)NC1CC1	·	·	·	·	-0.5	·	·	·
Cc1cc([N+](=O)[O-])nn1CC(=O)NCc1ccc(Cl)cc1	·	·	·	0.0	0.4	·	·	·
COC(=O)[C@]12C[C@H](CC(=O)N3CCN(C(=O)C4CC4)CC3)C(=O)N(Cc3ccco3)C1=C[C@H](C1CCCC1)O[C@@H]2C	·	·	·	·	0.7	·	·	·

Screening results: PubChem BioAssay, several laboratories
